Experiments:
[1] = tested on: Toxoplasma gondii oocysts; conditions: sheep infected with T. gondii oocysts during pregnancy; ref Sánchez-Sánchez et al., 2019; cited from earlier work
[2] = Plasma protein binding by equilibrium dialysis, human plasma; type: in vitro ADME; conditions: 5 μM
Outline: (§1)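 Test compound in DMSO was spiked into plasma at 5 μM; an aliquot of spiked plasma served as the 100% recovery standard. Samples were matrix-matched, extracted in 80% acetonitrile with internal standard and quantified by UPLC-MS/MS. Fraction bound = bound/(unbound + bound), corrected for matrix dilution.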

[3] = tested on: IFNγ; test: Peripheral blood cell stimulation assay, IFNγ production; type: in vivo, sheep
Outline: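 Heparinized jugular blood from dams was sampled before infection, at 3, 5, 7 and 10 days pi, then weekly. Blood was cultured with soluble N. caninum antigen or ConA for 24 h at 37 °C, 5% CO2, and IFNγ measured in supernatants by enzyme immunoassay. Analysis: repeated-measures two-way ANOVA to day 28 pi, one-way ANOVA afterwards; mean ± S.D.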

[4] = tested on: N. caninum soluble antigens; test: In-house indirect ELISA, IgG against N. caninum soluble antigens in dams; type: in vivo, sheep
Outline: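 Dam sera were collected before infection, at 3, 5, 7 and 10 days pi, then weekly. Plates were coated with soluble N. caninum antigen and blocked; sera were diluted 1:100 in 1% BSA in PBS with 0.05% Tween 20. Detection used HRP anti-goat/sheep IgG (1:20000) with ABTS, stopped with 0.3 M oxalic acid, read at OD405 and expressed as RIPC. Analysis: repeated-measures two-way ANOVA to day 28 pi, one-way ANOVA after.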

[5] = pregnant sheep; ref Sánchez-Sánchez et al., 2019; cited from earlier work
[6] = Plasma protein binding by equilibrium dialysis, dog plasma; type: in vitro ADME; conditions: 5 μM
Outline: as §1

[7] = tested on: Neospora caninum Nc-Spain7 tachyzoites; test: Rectal temperatures and fever in N. caninum-infected pregnant sheep; type: in vivo; conditions: days 5, 7 and 9 pi
[8] = BKI-1294 plasma exposure; type: in vivo, sheep; conditions: G1
Outline: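 Rasa Aragonesa ewes (12 months, seronegative), challenged i.v. with Nc-Spain7 tachyzoites. From 48 h pi, test compound was given orally by oro-ruminal probe at 100 mg/kg, 5 doses every other day. Heparinized blood was sampled at set times and plasma analysed by LC-MS/MS. Troughs were taken 48 h after each dose; values are mean ± S.D.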

[9] = tested on: NcSAG1; test: Commercial TgSAG1 ELISA, anti-NcSAG1 IgG in dams; type: in vivo, sheep; conditions: days 21 (P < 0.01) and 42 pi (P < 0.05)
[10] = tested on: Neospora caninum Nc-Spain7 tachyzoites; test: Foetal survival in pregnant sheep infected with N. caninum at mid-pregnancy; type: in vivo
[11] = tested on: Nc-Spain7 isolate; conditions: in vitro, ref Winzer et al., 2015; cited from earlier work
[12] = Safety monitoring of treated pregnant sheep; type: in vivo
Outline: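 Infected pregnant ewes received test compound orally at 100 mg/kg, 5 doses every other day from 48 h pi; uninfected controls received vehicle. A veterinarian observed animals daily for faecal consistency, blood in faeces and behavioural changes. Rectal temperature was taken daily to day 14 pi, then weekly; >40 °C counted as fever.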

[13] = mice; ref Vidadala et al., 2016; cited from earlier work
[14] = ref Schaefer et al., 2016; cited from earlier work
[15] = tested on: Neospora caninum; test: qPCR parasite burden in placentomes and foetal brain; type: in vivo; conditions: aborted sheep
Outline: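 DNA was extracted by paramagnetic-particle capture from 50–100 mg of foetal brain (three replicates each) and six placental samples per dam. Samples were screened by nested Nc5-PCR (337 bp product), with 10, 1 and 0.1 tachyzoite-equivalent controls in 100 ng sheep DNA and an uninfected-group negative. PCR-positive samples were quantified by real-time PCR; burdens compared by Mann–Whitney test.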

[16] = Plasma protein binding by equilibrium dialysis, mouse plasma; type: in vitro ADME; conditions: 5 μM
Outline: as §1

[17] = Plasma protein binding by equilibrium dialysis, rat plasma; type: in vitro ADME; conditions: 5 μM
Outline: as §1

CCOc1ccc2cc(-c3nn(CC4CCN(C)CC4)c4ncnc(N)c34)ccc2c1 [BKI-1294]
efficacy against abortion [1]: 71%
efficacy against vertical transmission [1]: 53%
plasma protein binding (bound) [2]: 85%
IFNγ levels versus infected/untreated group ([3]; day 7 pi, blood stimulated with N. caninum antigen, P < 0.0001): higher IFNγ levels
IFNγ levels relative to infected/untreated group ([3]; days 14, 21 and 28 pi, not significant): approximately 10 fold
IgG levels against N. caninum soluble antigens versus infected/untreated group ([4]; days 14, 21 and 28 pi): lower antibody response
IgG levels against N. caninum soluble antigens versus infected/untreated group ([4]; from day 35 pi onwards): no significant differences
safety of repeated oral administration [5]: safe, both locally and systemically
plasma protein binding (bound) [6]: 52%
rectal temperatures versus infected/untreated group [7]: significantly lower increase in rectal temperatures
trough plasma concentrations ([8]; 48 h after 1st oral dose of 100 mg/kg): 0.7 ± 0.4 µM
trough plasma concentrations ([8]; 48 h after 2nd oral dose of 100 mg/kg): 0.7 ± 0.4 µM
trough plasma concentrations ([8]; 48 h after 3rd oral dose of 100 mg/kg): 0.9 ± 0.5 µM
trough plasma concentrations ([8]; 48 h after 4th oral dose of 100 mg/kg): 1.4 ± 1.1 µM
trough plasma concentrations ([8]; 48 h after 5th oral dose of 100 mg/kg): 1.3 ± 0.8 µM
anti-NcSAG1 IgG levels versus infected/untreated group [9]: lower anti-NcSAG1 IgG levels
median day of foetal death ([10]; G1 infected/treated (G2: 45)): 44 day pi
foetal mortality (sheep whose foetuses died, 7 out of 8) ([10]; G1 infected/treated, same in G2 untreated): 87%
foetal survival rate versus infected/untreated group ([10]; log-rank test): no significant differences
IC50 [11]: 270 ± 20 nM
safety of oral administration ([12]; N. caninum-infected pregnant sheep, oral 100 mg/kg x5): safe
Diarrhoea, bloody stools, and behavioural disorders ([12]; oral 100 mg/kg, 5 doses every other day, pregnant sheep): not observed
CNS crossing [13]: 30%
bioavailability lower than BKI-1553 [13]: 30 fold
plasma clearance [13]: high plasma clearance
PPB in mice [14]: 85%
parasite burden in placentomes versus infected/untreated group [15]: No significant differences
plasma protein binding (bound) [16]: 85%
plasma protein binding (bound) [17]: 85%
